Measured values: ChEMBL document CHEMBL1143313, “Synthesis of novel 4,6-di(substituted)amino-1,2-dihydro-1,3,5-triazine derivatives as topical antiseptic agents” (2009)

Key:
Format in all cases: functional
Escherichia coli [1] = assay: Bactericidal activity against Escherichia coli NIHJ JC-2 preincubated for 1 min before addition of growth medium measured after 40 to 48 hrs
Escherichia coli [2] = assay: Bactericidal activity against Escherichia coli NIHJ JC-2 preincubated for 3 mins before addition of growth medium measured after 40 to 48 hrs
Escherichia coli [3] = assay: Bactericidal activity against Escherichia coli NIHJ JC-2 preincubated for 5 mins before addition of growth medium measured after 40 to 48 hrs
Pseudomonas aeruginosa [4] = assay: Bactericidal activity against Pseudomonas aeruginosa PAO1 preincubated for 1 min before addition of growth medium measured after 40 to 48 hrs
Pseudomonas aeruginosa [5] = assay: Bactericidal activity against Pseudomonas aeruginosa PAO1 preincubated for 3 mins before addition of growth medium measured after 40 to 48 hrs
Pseudomonas aeruginosa [6] = assay: Bactericidal activity against Pseudomonas aeruginosa PAO1 preincubated for 5 mins before addition of growth medium measured after 40 to 48 hrs
Staphylococcus aureus [7] = assay: Bactericidal activity against methicillin-resistant Staphylococcus aureus 97-53 preincubated for 1 min before addition of growth medium measured after 40 to 48 hrs
Procedure, shortened: (§1)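 Read-out is the minimal bactericidal concentration (MBC), taken after 1, 3 and 5 min contact of compound with the test organism.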

Staphylococcus aureus [8] = assay: Bactericidal activity against methicillin-resistant Staphylococcus aureus 97-53 preincubated for 3 mins before addition of growth medium measured after 40 to 48 hrs; procedure, shortened: as §1
Staphylococcus aureus [9] = assay: Bactericidal activity against methicillin-resistant Staphylococcus aureus 97-53 preincubated for 5 mins before addition of growth medium measured after 40 to 48 hrs; procedure, shortened: as §1
Staphylococcus aureus [10] = assay: Bactericidal activity against methicillin-resistant Staphylococcus aureus KM 97-108 preincubated for 1 min before addition of growth medium measured after 40 to 48 hrs; procedure, shortened: as §1
Staphylococcus aureus [11] = assay: Bactericidal activity against methicillin-resistant Staphylococcus aureus KM 97-108 preincubated for 3 mins before addition of growth medium measured after 40 to 48 hrs; procedure, shortened: as §1
Staphylococcus aureus [12] = assay: Bactericidal activity against methicillin-resistant Staphylococcus aureus KM 97-108 preincubated for 5 mins before addition of growth medium measured after 40 to 48 hrs; procedure, shortened: as §1
Enterococcus [13] = assay: Bactericidal activity against vancomycin-resistant Enterococcus 49 preincubated for 1 min before addition of growth medium measured after 40 to 48 hrs; procedure, shortened: as §1
Enterococcus [14] = assay: Bactericidal activity against vancomycin-resistant Enterococcus 49 preincubated for 3 mins before addition of growth medium measured after 40 to 48 hrs; procedure, shortened: as §1
Enterococcus [15] = assay: Bactericidal activity against vancomycin-resistant Enterococcus 49 preincubated for 5 mins before addition of growth medium measured after 40 to 48 hrs; procedure, shortened: as §1
Pseudomonas aeruginosa [16] = assay: Bactericidal activity against Pseudomonas aeruginosa 12 preincubated for 1 min before addition of growth medium measured after 40 to 48 hrs
Pseudomonas aeruginosa [17] = assay: Bactericidal activity against Pseudomonas aeruginosa 12 preincubated for 3 mins before addition of growth medium measured after 40 to 48 hrs
Pseudomonas aeruginosa [18] = assay: Bactericidal activity against Pseudomonas aeruginosa 12 preincubated for 5 mins before addition of growth medium measured after 40 to 48 hrs
Staphylococcus aureus [19] = assay: Antibacterial activity against Staphylococcus aureus 209PJC after 24 hrs
Procedure, shortened: (§2)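 Value is the minimal inhibitory concentration (MIC) against the test organism, read after 24 h of incubation.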

Staphylococcus aureus [20] = assay: Antibacterial activity against methicillin-resistant Staphylococcus aureus 97-115 after 24 hrs
Procedure, shortened: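 Read-out is the minimal inhibitory concentration (MIC), taken after 24 h incubation with the test organism.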

Escherichia coli [21] = assay: Antibacterial activity against Escherichia coli NIHJ JC-2 after 24 hrs; procedure, shortened: as §2
Pseudomonas aeruginosa [22] = assay: Antibacterial activity against Pseudomonas aeruginosa PAO1; procedure, shortened: as §2
Staphylococcus aureus [23] = assay: Bactericidal activity against Staphylococcus aureus 209PJC preincubated for 1 min before addition of growth medium measured after 40 to 48 hrs
Staphylococcus aureus [24] = assay: Bactericidal activity against Staphylococcus aureus 209PJC preincubated for 3 mins before addition of growth medium measured after 40 to 48 hrs
Staphylococcus aureus [25] = assay: Bactericidal activity against Staphylococcus aureus 209PJC preincubated for 5 mins before addition of growth medium measured after 40 to 48 hrs
Staphylococcus aureus [26] = assay: Bactericidal activity against methicillin-resistant Staphylococcus aureus 97-115 preincubated for 1 min before addition of growth medium measured after 40 to 48 hrs; procedure, shortened: as §1
Staphylococcus aureus [27] = assay: Bactericidal activity against methicillin-resistant Staphylococcus aureus 97-115 preincubated for 3 mins before addition of growth medium measured after 40 to 48 hrs; procedure, shortened: as §1
Staphylococcus aureus [28] = assay: Bactericidal activity against methicillin-resistant Staphylococcus aureus 97-115 preincubated for 5 mins before addition of growth medium measured after 40 to 48 hrs; procedure, shortened: as §1

SMILES	MBC (Escherichia coli [1])	MBC (Escherichia coli [2])	MBC (Escherichia coli [3])	MBC (Pseudomonas aeruginosa [4])	MBC (Pseudomonas aeruginosa [5])	MBC (Pseudomonas aeruginosa [6])	MBC (Staphylococcus aureus [7])	MBC (Staphylococcus aureus [8])	MBC (Staphylococcus aureus [9])	MBC (Staphylococcus aureus [10])	MIC (Staphylococcus aureus [19])	MIC (Staphylococcus aureus [20])	MIC (Escherichia coli [21])	MIC (Pseudomonas aeruginosa [22])	MBC (Staphylococcus aureus [23])	MBC (Staphylococcus aureus [24])	MBC (Staphylococcus aureus [25])	MBC (Staphylococcus aureus [26])	MBC (Staphylococcus aureus [27])	MBC (Staphylococcus aureus [28])	other results
N=C(NCCCCCCNC(=N)NC(=N)Nc1ccc(Cl)cc1)NC(=N)Nc1ccc(Cl)cc1.O=C(O)[C@H](O)[C@@H](O)[C@H](O)[C@H](O)CO	62.5 µg/mL	31.3 µg/mL	15.6 µg/mL	> 500 µg/mL	> 500 µg/mL	> 500 µg/mL	500 µg/mL	250 µg/mL	250 µg/mL	500 µg/mL	0.2 µg/mL	3.1 µg/mL	1.6 µg/mL	50 µg/mL	62.5 µg/mL	62.5 µg/mL	62.5 µg/mL	1000 µg/mL	250 µg/mL	125 µg/mL	MBC (Staphylococcus aureus [11]): 500 µg/mL; MBC (Staphylococcus aureus [12]): 500 µg/mL; MBC (Enterococcus [13]): > 1000 µg/mL; MBC (Enterococcus [14]): > 1000 µg/mL; MBC (Enterococcus [15]): > 1000 µg/mL; MBC (Pseudomonas aeruginosa [16]): 125 µg/mL; MBC (Pseudomonas aeruginosa [17]): 31.3 µg/mL; MBC (Pseudomonas aeruginosa [18]): 31.3 µg/mL
CC(=O)O.CCCCCCCCNC1=NC(C)(C)NC(NCCCCCC)=N1	12.5 µg/mL	6.3 µg/mL	6.3 µg/mL	6.3 µg/mL	3.1 µg/mL	1.6 µg/mL	50 µg/mL	25 µg/mL	25 µg/mL	50 µg/mL	0.8 µg/mL	0.8 µg/mL	12.5 µg/mL	50 µg/mL	12.5 µg/mL	6.3 µg/mL	6.3 µg/mL	12.5 µg/mL	6.3 µg/mL	6.3 µg/mL	MBC (Staphylococcus aureus [11]): 25 µg/mL; MBC (Staphylococcus aureus [12]): 25 µg/mL; MBC (Enterococcus [13]): 25 µg/mL; MBC (Enterococcus [14]): 25 µg/mL; MBC (Enterococcus [15]): 12.5 µg/mL; MBC (Pseudomonas aeruginosa [16]): 3.1 µg/mL; MBC (Pseudomonas aeruginosa [17]): 3.1 µg/mL; MBC (Pseudomonas aeruginosa [18]): 1.6 µg/mL
CC(=O)O.CCCCCCCCNC1=NC(C)(C)NC(NCc2ccc(C)cc2)=N1	12.5 µg/mL	6.3 µg/mL	6.3 µg/mL	12.5 µg/mL	6.3 µg/mL	3.1 µg/mL	50 µg/mL	50 µg/mL	25 µg/mL	50 µg/mL	0.4 µg/mL	0.4 µg/mL	12.5 µg/mL	12.5 µg/mL	6.3 µg/mL	3.1 µg/mL	3.1 µg/mL	25 µg/mL	25 µg/mL	12.5 µg/mL	MBC (Staphylococcus aureus [11]): 50 µg/mL; MBC (Staphylococcus aureus [12]): 25 µg/mL; MBC (Enterococcus [13]): 25 µg/mL; MBC (Enterococcus [14]): 25 µg/mL; MBC (Enterococcus [15]): 12.5 µg/mL; MBC (Pseudomonas aeruginosa [16]): 6.3 µg/mL; MBC (Pseudomonas aeruginosa [17]): 6.3 µg/mL; MBC (Pseudomonas aeruginosa [18]): 3.1 µg/mL
CC(=O)O.CCCCCCCCNC1=NC(C)(C)NC(NCCCC)=N1	50 µg/mL	25 µg/mL	12.5 µg/mL	50 µg/mL	25 µg/mL	12.5 µg/mL	–	–	–	–	1.6 µg/mL	3.1 µg/mL	25 µg/mL	50 µg/mL	25 µg/mL	12.5 µg/mL	6.3 µg/mL	25 µg/mL	12.5 µg/mL	12.5 µg/mL	–
CC(=O)O.CCCCCCCNC1=NC(C)(C)NC(NCCCCCCC)=N1	6.3 µg/mL	3.1 µg/mL	3.1 µg/mL	3.1 µg/mL	1.6 µg/mL	1.6 µg/mL	–	–	–	–	0.8 µg/mL	0.8 µg/mL	12.5 µg/mL	50 µg/mL	6.3 µg/mL	6.3 µg/mL	3.1 µg/mL	25 µg/mL	25 µg/mL	12.5 µg/mL	–
CC(=O)O.CCCCCCCCCCNC1=NC(C)(C)NC(NCc2ccc(OC)cc2)=N1	12.5 µg/mL	6.3 µg/mL	6.3 µg/mL	12.5 µg/mL	3.1 µg/mL	3.1 µg/mL	–	–	–	–	0.4 µg/mL	0.8 µg/mL	25 µg/mL	50 µg/mL	12.5 µg/mL	6.3 µg/mL	3.1 µg/mL	25 µg/mL	6.3 µg/mL	6.3 µg/mL	–
CC(=O)O.CCCCCCCCCNC1=NC(C)(C)NC(NCCc2ccccc2)=N1	12.5 µg/mL	3.1 µg/mL	3.1 µg/mL	12.5 µg/mL	3.1 µg/mL	1.6 µg/mL	–	–	–	–	0.4 µg/mL	0.8 µg/mL	12.5 µg/mL	12.5 µg/mL	25 µg/mL	12.5 µg/mL	6.3 µg/mL	25 µg/mL	12.5 µg/mL	6.3 µg/mL	–
CC(=O)O.CCCCCCCCCNC1=NC(C)(C)NC(Nc2ccccc2)=N1	12.5 µg/mL	6.3 µg/mL	3.1 µg/mL	6.3 µg/mL	3.1 µg/mL	3.1 µg/mL	–	–	–	–	0.8 µg/mL	0.8 µg/mL	12.5 µg/mL	12.5 µg/mL	12.5 µg/mL	6.3 µg/mL	6.3 µg/mL	25 µg/mL	25 µg/mL	25 µg/mL	–
CC(=O)O.CCCCCCCNC1=NC(C)(C)NC(NCc2ccc(C)cc2)=N1	25 µg/mL	12.5 µg/mL	12.5 µg/mL	25 µg/mL	12.5 µg/mL	12.5 µg/mL	–	–	–	–	0.8 µg/mL	1.6 µg/mL	25 µg/mL	50 µg/mL	25 µg/mL	12.5 µg/mL	12.5 µg/mL	50 µg/mL	50 µg/mL	50 µg/mL	–
CC(=O)O.CCCCCCCCCCNC1=NC(C)(C)NC(NCCc2ccccc2)=N1	12.5 µg/mL	12.5 µg/mL	12.5 µg/mL	25 µg/mL	12.5 µg/mL	12.5 µg/mL	–	–	–	–	0.8 µg/mL	0.8 µg/mL	25 µg/mL	25 µg/mL	50 µg/mL	12.5 µg/mL	12.5 µg/mL	> 50 µg/mL	> 50 µg/mL	> 50 µg/mL	–
